Here are results for 37 sequences from the array DNA melting data of Ke et al. (doi:10.1101/2024.01.08.574731).

Data set [1] in a line: folding enthalpy; higher = less favourable; fluorescence melt of hairpins on a sequencing array, two-state fit. The note with it: sodium 0.088 M. The method in brief: (§1)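 Folding enthalpy and melting temperature come from bootstrapped two-state fits to Cy3 fluorescence of library hairpins carrying annealed Cy3 and quencher oligos on a sequenced MiSeq flow cell. Imaging was done in 50 mM Na-HEPES pH 8.0, 25 mM NaCl, stepping by 2.5 °C up to 60 °C, and signals were normalised to pre-quench Cy3 and to control constructs. Results of four replicates were combined by inverse variance, and fitted temperatures were raised by 9.35 °C to match UV melts.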

The nature of data set [2]: melting temperature; fluorescence melt of hairpins on a sequencing array, two-state fit, raised by 9.35 °C to match UV melts. As to conditions: sodium 0.088 M. The method in brief:
as §1

In the case of GGCCTAGGAAACTGGGCC ((((.((....)).)))), in data set [1], the folding enthalpy was -47.7 kcal/mol. Besides, the Tm in data set [2] is 57.9 °C.

For GGGAGTCGAAAGACACCC (((.(((....))).))), the folding enthalpy in data set [1] is -30 kcal/mol. For the same sequence, the Tm in data set [2] was 56.9 °C.

Turning to GCAGGCGAAAGCCTTTGC ((((((....)))..))), the folding enthalpy in data set [1] was -11 kcal/mol. Moreover, in data set [2], the Tm was 41 °C.

For the sequence GATGATGGAAACATTATC (((.(((....))).))), the folding enthalpy in data set [1] is -30.4 kcal/mol. In addition, the Tm in data set [2] was determined as 35.5 °C.

Regarding GGCTGTGGAAACATAGCC ((((.((....)).)))), the folding enthalpy in data set [1] was -43.4 kcal/mol. Moreover, the Tm in data set [2] stood at 53.5 °C.

As for GTCTAAGGAAACTTAGAC (((((((....))))))), the folding enthalpy in data set [1] is -41.9 kcal/mol. For the same sequence, the Tm in data set [2] is 51.5 °C.

Regarding GGGGCTGGAAACGGCCTC (.(((.(....).))).), the folding enthalpy in data set [1] is -20.8 kcal/mol. Moreover, in data set [2], the Tm worked out at 50.2 °C.

As for GAATAGGGAAACCTATTC (((((((....))))))), the folding enthalpy in data set [1] is -42.1 kcal/mol. In data set [2], the Tm was found to be 50 °C.

As for GGAAGCGAAAGCTTGTCC ((((((....)))..))), the folding enthalpy in data set [1] is -10.3 kcal/mol. Further, in data set [2], the Tm was 35.8 °C.

On to GCGGCTTACCGC ((((....)))), for which the folding enthalpy in data set [1] is -26.1 kcal/mol. Also, in data set [2], the Tm amounted to 61.2 °C.

On to GCGGACCGCCGC ((((....)))), for which the folding enthalpy in data set [1] is -19.1 kcal/mol. For the same sequence, the Tm in data set [2] was 55.8 °C.

For the sequence GATCCAATCGTGGATC ((((((....)))))), the folding enthalpy in data set [1] was -38.5 kcal/mol. Also, in data set [2], the Tm stood at 49 °C.

As to GATCAGGTTACTGATC ((((((....)))))), the folding enthalpy in data set [1] is -38.2 kcal/mol. For the same sequence, the Tm in data set [2] stood at 57.6 °C.

For the sequence GCGACGACGAAAGTCCGC (((..(((....)))))), the folding enthalpy in data set [1] is -24.7 kcal/mol. Also, the Tm in data set [2] is 51.4 °C.

For GCAAAGCGAAAGCTGCGC ((..(((....)))..)), in data set [1], the folding enthalpy was -28.5 kcal/mol. In addition, in data set [2], the Tm was found to be 64.3 °C.

As for GTTCCCCGAAAGGGCAAC (((.(((....))).))), the folding enthalpy in data set [1] was -14.5 kcal/mol. In addition, in data set [2], the Tm was 35.2 °C.

Regarding GCTCAGCGAAAGCTAGGC ((..(((....)))..)), the folding enthalpy in data set [1] is -15.5 kcal/mol. Besides, the Tm in data set [2] came out at 44.5 °C.

Turning to GGTGGGCGAAAGCCACC (((.(((....)))))), in data set [1], the folding enthalpy was -21.3 kcal/mol. The Tm in data set [2] was 66.1 °C.

Regarding GCCGAGCGAAAGCTTAGC ((..(((....)))..)), the folding enthalpy in data set [1] was -14.7 kcal/mol. For the same sequence, in data set [2], the Tm was found to be 39.9 °C.

Regarding GCTTAGGGAAACCTAAGC (((((((....))))))), in data set [1], the folding enthalpy was -34 kcal/mol. Moreover, the Tm in data set [2] amounted to 59.8 °C.

For GCACCTACGAAAGTATGC (((..(((....)))))), in data set [1], the folding enthalpy was -13.5 kcal/mol. Besides, the Tm in data set [2] was 27.3 °C.

In the case of CCGGAGAAATCCGG (((((....))))), the folding enthalpy in data set [1] was -21.4 kcal/mol. The Tm in data set [2] was 56.5 °C.

Turning to GCCAGTGGAAACATTGGC ((((.((....)).)))), the folding enthalpy in data set [1] is -37 kcal/mol. Further, the Tm in data set [2] amounted to 50.8 °C.

For the sequence CGCGGAAAGCTCCGCG ((((((....)))))), the folding enthalpy in data set [1] was -28.3 kcal/mol. Also, the Tm in data set [2] was found to be 68.7 °C.

With GGTCGGGGAAACCCGATC (.(((((....))))).), the folding enthalpy in data set [1] was -32 kcal/mol. For the same sequence, the Tm in data set [2] worked out at 56.7 °C.

GATCCCGTTCGGGATC ((((((....)))))): the folding enthalpy in data set [1] was -43.2 kcal/mol. Moreover, the Tm in data set [2] was 67.8 °C.

With GGTTCTGGAAACAGAACC (((((((....))))))), the folding enthalpy in data set [1] was -46.5 kcal/mol. For the same sequence, in data set [2], the Tm was found to be 60.8 °C.

Turning to GCTATGGGAAACCACAGC (((.(((....))).))), the folding enthalpy in data set [1] was -23.7 kcal/mol. Also, the Tm in data set [2] worked out at 38.6 °C.

Turning to GATCTAATTCTAGATC ((((((....)))))), in data set [1], the folding enthalpy is -29.9 kcal/mol. Besides, the Tm in data set [2] worked out at 37 °C.

Turning to GGCATGCGAAAGCACGCC (((.(((....))).))), the folding enthalpy in data set [1] is -27.3 kcal/mol. Moreover, the Tm in data set [2] was determined as 63.4 °C.

On to GCGACAGGTCGC ((((....)))), for which the folding enthalpy in data set [1] was -27.1 kcal/mol. For the same sequence, the Tm in data set [2] stood at 56.2 °C.

As for GGCCGACGAAAGTCAGCC (((.(((....))).))), in data set [1], the folding enthalpy is -35.5 kcal/mol. The Tm in data set [2] was determined as 59.4 °C.

Turning to GCTCCGGGAAACTGGGGC ((.((.(....).)).)), the folding enthalpy in data set [1] was -33.9 kcal/mol. In data set [2], the Tm came out at 48.1 °C.

With GATCCTGTAAAGGATC ((((((....)))))), the folding enthalpy in data set [1] is -39.6 kcal/mol. For the same sequence, in data set [2], the Tm stood at 60.5 °C.

Regarding GCTACTCGAAAGAGAGC (((.(((....)))))), the folding enthalpy in data set [1] was -25.4 kcal/mol. Further, the Tm in data set [2] came out at 44.8 °C.

On to GATCGAAACTTCGATC ((((((....)))))), for which the folding enthalpy in data set [1] is -33.9 kcal/mol. The Tm in data set [2] amounted to 53.5 °C.

As for GTCAAGGCGAAAGCCGAC (((..(((....)))))), the folding enthalpy in data set [1] is -10.2 kcal/mol. The Tm in data set [2] is 48.1 °C.
